Results: ChEMBL document CHEMBL3272290, “Contragestational agents. 1. Steroidal O-aryloximes” (J Med Chem, 1977)
Calls of active or inactive are those of the source. The rule behind the calls is not given here.

Assays:
Rattus norvegicus [1] = assay: Antifertility activity in Wistar rat assessed as inhibition of preimplantive gestation by measuring resorptions at 10 mg/kg, po administered in days 9 to 12 of pregnancy measured on day 21; assay type: functional; design: scale not given: the % may be the effect or the level left
Outline: (§1)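 Groups of five pregnant female Wistar-derived rats dosed orally on days 9–12 of pregnancy, in sesame oil at 0.5 mL per 200 g body weight. Read-out was the percentage of resorptions.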

Rattus norvegicus [2] = assay: Androgenic activity in castrate immature Wistar rat at 10 mg/kg, po qd for 7 days relative to 17-methyl-testosterone; assay type: functional
Outline: (§2)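 Castrated immature rats dosed orally once a day for 7 days, in sesame oil at 0.2 mL per dose. Read-out was ventral prostate weight. Potency is expressed relative to 17-methyltestosterone. MED is the smallest tested dose giving a significant rise in ventral prostate weight.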

Rattus norvegicus [3] = assay: Androgenic activity in po dosed castrate immature Wistar rat assessed as dose required to produce significant increase in ventral prostate weight administered qd for 7 days; assay type: functional; settings: Prostate gland, 168 h, read-out: MED; outline: as §2
Rattus norvegicus [4] = assay: Antifertility activity in Wistar rat assessed as inhibition of preimplantive gestation by measuring resorptions at 20 mg/kg, po administered in days 9 to 12 of pregnancy measured on day 21; assay type: functional; design: scale not given: the % may be the effect or the level left; outline: as §1
Rattus norvegicus [5] = assay: Antifertility activity in Wistar rat assessed as inhibition of preimplantive gestation by measuring resorptions at 5 mg/kg, po administered in days 9 to 12 of pregnancy measured on day 21; assay type: functional; design: scale not given: the % may be the effect or the level left; outline: as §1
Rattus norvegicus [6] = assay: Antifertility activity in Wistar rat assessed as inhibition of preimplantive gestation by measuring resorptions at 2.5 mg/kg, po administered in days 9 to 12 of pregnancy measured on day 21; assay type: functional; design: scale not given: the % may be the effect or the level left; outline: as §1
Rattus norvegicus [7] = assay: Androgenic activity in castrate immature Wistar rat at 2.5 mg/kg, po qd for 7 days relative to 17-methyl-testosterone; assay type: functional; outline: as §2
Rattus norvegicus [8] = assay: Antifertility activity in Wistar rat assessed as inhibition of preimplantive gestation by measuring resorptions at 36 mg/kg, po administered in days 9 to 12 of pregnancy measured on day 21; assay type: functional; design: scale not given: the % may be the effect or the level left
Outline: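 Given orally in sesame oil (0.5 mL per 200 g body weight) to groups of five female Wistar-derived rats on days 9–12 of pregnancy. Outcome scored as percent resorptions.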

Rattus norvegicus [9] = assay: Antifertility activity in Wistar rat assessed as inhibition of preimplantive gestation by measuring resorptions at 50 mg/kg, po administered in days 9 to 12 of pregnancy measured on day 21; assay type: functional; design: scale not given: the % may be the effect or the level left; outline: as §1
Rattus norvegicus [10] = assay: Antifertility activity in Wistar rat assessed as inhibition of preimplantive gestation by measuring resorptions at 2.5 mg/kg, po administered in day 11 of pregnancy measured on day 21; assay type: functional, organism-based; design: dose 2.5 mg/kg
Rattus norvegicus [11] = assay: Antifertility activity in Wistar rat assessed as inhibition of preimplantive gestation by measuring resorptions at 5 mg/kg, po administered in days 1 to 6 of pregnancy measured on day 21; assay type: functional, organism-based; design: dose 5 mg/kg
Rattus norvegicus [12] = assay: Estrogenic activity in rat at 10 to 100 mg/kg; assay type: functional, organism-based
Oryctolagus cuniculus [13] = assay: Estrogenic activity in rabbit at 10 to 100 mg/kg; assay type: functional, organism-based
Rattus norvegicus [14] = assay: Androgenic activity in rat at 10 to 100 mg/kg; assay type: functional, organism-based
Oryctolagus cuniculus [15] = assay: Androgenic activity in rabbit at 10 to 100 mg/kg; assay type: functional, organism-based
Rattus norvegicus [16] = assay: Progestational activity in rat at 10 to 100 mg/kg; assay type: functional, organism-based
Oryctolagus cuniculus [17] = assay: Progestational activity in rabbit at 10 to 100 mg/kg; assay type: functional, organism-based
Rattus norvegicus [18] = assay: Antiestrogenic activity in rat at 10 to 100 mg/kg; assay type: functional, organism-based
Oryctolagus cuniculus [19] = assay: Antiestrogenic activity in rabbit at 10 to 100 mg/kg; assay type: functional, organism-based
Rattus norvegicus [20] = assay: Antiandrogenic activity in rat at 10 to 100 mg/kg; assay type: functional, organism-based
Oryctolagus cuniculus [21] = assay: Antiandrogenic activity in rabbit at 10 to 100 mg/kg; assay type: functional, organism-based
Rattus norvegicus [22] = assay: Antiprogestational activity in rat at 10 to 100 mg/kg; assay type: functional, organism-based
Oryctolagus cuniculus [23] = assay: Antiprogestational activity in rabbit at 10 to 100 mg/kg; assay type: functional, organism-based
Rattus norvegicus [24] = assay: Toxicity in rat assessed as adverse effect at 10 to 100 mg/kg; assay type: organism-based; design: dose 10-100 mg/kg; settings: in vivo
Oryctolagus cuniculus [25] = assay: Toxicity in rabbit assessed as adverse effect at 10 to 100 mg/kg; assay type: organism-based; design: dose 10-100 mg/kg; settings: in vivo

SMILES: C[C@]12CC[C@H]3[C@@H](CCC4=C/C(=N/Oc5ccc([N+](=O)[O-])cc5[N+](=O)[O-])CC[C@@]43C)[C@@H]1CC[C@@H]2O
- Activity (Rattus norvegicus [1]): 80.8%
- Activity (Rattus norvegicus [2]): 80%
- minimal effective dose (Rattus norvegicus [3]): 1.5 mg/kg

SMILES: C[C@]12CC/C(=N\Oc3ccc([N+](=O)[O-])cc3[N+](=O)[O-])C=C1CC[C@@H]1[C@@H]2CC[C@@]2(C)[C@H]1CC[C@]2(C)O
- Activity (Rattus norvegicus [4]): 2.2%

SMILES: C[C@]12C[C@@H](Cl)/C(=N\Oc3ccc([N+](=O)[O-])cc3)C[C@@H]1CC[C@@H]1[C@@H]2CC[C@]2(C)[C@@H](O)CC[C@@H]12
- Activity (Rattus norvegicus [5]): 100%

SMILES: CC(=O)O[C@H]1CC[C@H]2[C@@H]3CC[C@H]4C/C(=N/Oc5ccc([N+](=O)[O-])cc5)CC[C@]4(C)[C@H]3CC[C@]12C
- Activity (Rattus norvegicus [6]): 96.6%
- Activity (Rattus norvegicus [7]): 2.5%
- minimal effective dose (Rattus norvegicus [3]): 30 mg/kg

SMILES: C[C@]12CC[C@H]3[C@@H](CCC4=C/C(=N/Oc5ccc([N+](=O)[O-])cc5)CC[C@@H]43)[C@@H]1CC[C@@H]2O
- Activity (Rattus norvegicus [4]): 63.9%

SMILES: C[C@]12CC/C(=N\Oc3ccc([N+](=O)[O-])cc3)C[C@@H]1CC[C@@H]1[C@@H]2CC[C@]2(C)/C(=N/O)CC[C@@H]12
- Activity (Rattus norvegicus [8]): 0%

SMILES: C[C@]12CC[C@H]3[C@@H](CCC4=C/C(=N/Oc5ccccn5)CC[C@@H]43)[C@@H]1CC[C@@H]2O
- Activity (Rattus norvegicus [4]): 100%

SMILES: C[C@]12C[C@@H](Br)/C(=N\Oc3ccc([N+](=O)[O-])cc3)C[C@@H]1CC[C@@H]1[C@@H]2CC[C@]2(C)[C@@H](O)CC[C@@H]12
- Activity (Rattus norvegicus [6]): 100%

SMILES: C[C@]12CC/C(=N\Oc3ccc([N+](=O)[O-])cc3)C[C@@H]1CC[C@@H]1[C@@H]2CC[C@]2(C)C(=O)CC[C@@H]12
- Activity (Rattus norvegicus [5]): 100%

SMILES: C[C@]12CC[C@H]3[C@@H](CCC4=C/C(=N/Oc5ccc([N+](=O)[O-])cc5[N+](=O)[O-])C=C[C@@]43C)[C@@H]1CC[C@@H]2O
- Activity (Rattus norvegicus [4]): 92.6%

SMILES: C[C@]12CC/C(=N\Oc3ccc([N+](=O)[O-])cc3C(F)(F)F)C[C@@H]1CC[C@@H]1[C@@H]2CC[C@]2(C)[C@@H](O)CC[C@@H]12
- Activity (Rattus norvegicus [9]): 0%

SMILES: C[C@]12CC[C@H]3[C@@H](CCC4=C/C(=N/Oc5ccc([N+](=O)[O-])cc5)C=C[C@@]43C)[C@@H]1CC[C@@H]2O
- Activity (Rattus norvegicus [4]): 6%

SMILES: CCCCCCC(=O)O[C@H]1CC[C@H]2[C@@H]3CC[C@H]4C/C(=N/Oc5ccc([N+](=O)[O-])cc5)CC[C@]4(C)[C@H]3CC[C@]12C
- Activity (Rattus norvegicus [5]): 100%

SMILES: CC12CC[C@H]3[C@@H](CC[C@H]4C/C(=N/Oc5ccc([N+](=O)[O-])cc5)[C@H](Cl)C[C@@]43C)[C@@H]1CCC2=O (single isomer, unassigned)
- Activity (Rattus norvegicus [6]): 100%

SMILES: C[C@]12CC[C@H]3[C@@H](CCC4=C/C(=N/Oc5ccc([N+](=O)[O-])cc5[N+](=O)[O-])CC[C@@H]43)[C@@H]1CC[C@@H]2O
- Activity (Rattus norvegicus [4]): 100%

SMILES: CC(=O)O[C@H]1CC[C@H]2[C@@H]3CC[C@H]4C/C(=N/Oc5ccc([N+](=O)[O-])cc5)[C@H](Cl)C[C@]4(C)[C@H]3CC[C@]12C [NISTERIME ACETATE]
- Activity (Rattus norvegicus [6]): 100%
- minimal effective dose (Rattus norvegicus [3]): > 90 mg/kg
- inhibition (Rattus norvegicus [10]): Active
- inhibition (Rattus norvegicus [11]): Active
- Activity (Rattus norvegicus [12]): inactive
- Activity (Oryctolagus cuniculus [13]): inactive
- Activity (Rattus norvegicus [14]): inactive
- Activity (Oryctolagus cuniculus [15]): inactive
- Activity (Rattus norvegicus [16]): inactive
- Activity (Oryctolagus cuniculus [17]): inactive
- Activity (Rattus norvegicus [18]): inactive
- Activity (Oryctolagus cuniculus [19]): inactive
- Activity (Rattus norvegicus [20]): inactive
- Activity (Oryctolagus cuniculus [21]): inactive
- Activity (Rattus norvegicus [22]): inactive
- Activity (Oryctolagus cuniculus [23]): inactive
- Activity (Rattus norvegicus [24]): Non-toxic
- Activity (Oryctolagus cuniculus [25]): Non-toxic
